In brackets after ≈: the same amount, converted by molar mass.
What was measured:
[1] = tested on: Mycobacterium tuberculosis; test: Antimycobacterial activity against Mycobacterium tuberculosis H37Rv assessed as bacterial growth inhibition under replicating, aerobic condition by microplate Alamar blue assay; type: functional
Outline: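 Read-out is MIC90, the lowest concentration giving 90% growth inhibition of M.tb H37Rv, in µg/mL. Bacteria were grown under aerobic, replicating conditions (MABA).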

[2] = tested on: Mycobacterium tuberculosis; test: Antimycobacterial activity against Mycobacterium tuberculosis H37Rv assessed as bacterial growth inhibition incubated for 10 days under anerobic condition followed by incubation under ambient gaseous condition for […] by low oxygen recovery assay; type: functional
Outline: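 Read-out is MIC90, the lowest concentration giving 90% growth inhibition of M.tb H37Rv, in µg/mL. Bacteria were held under non-replicating, low-oxygen conditions (LORA).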

[3] = target: T1, hERG (KCNH2) (Homo sapiens, UniProt Q12809); test: Inhibition of human ERG at 3 uM relative to control
[4] = target: Voltage-gated inwardly rectifying potassium channel KCNH2 (Homo sapiens, UniProt Q12809); test: Inhibition of human ERG
[5] = Intrinsic clearance in human liver microsomes assessed per mg protein; type: ADME, Microsome; conditions: read-out: CLH
Outline: (§1)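 Clearance of compound by human or mouse liver microsomes, expressed as µL/min/mg protein.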

[6] = Intrinsic clearance in mouse liver microsomes assessed per mg protein; type: ADME, Microsome; conditions: read-out: CLH; outline: as §1
[7] = Clearance in CD-1 mouse at 2 to 3 mg/kg, iv administered as single bolus dose; type: ADME, organism-based; conditions: in vivo
Outline: (§2)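 Male CD-1 mice received a single intravenous bolus at 2–3 mg/kg. Reported values are IV clearance and the apparent volume of distribution during the terminal phase, in L/kg.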

[8] = Apparent volume of distribution during terminal phase in CD-1 mouse at 2 to 3 mg/kg, iv administered as single bolus dose; type: ADME, organism-based; conditions: in vivo; outline: as §2
[9] = AUC (0 to infinity) in CD-1 mouse at 10 mg/kg, po via gavage administered as single dose; type: ADME, organism-based; set-up: dose 10 mg/kg, route oral, time infinity; conditions: in vivo
Outline: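 Male CD-1 mice given a single 10 mg/kg dose by oral gavage. Exposure is reported as area under the curve from 0 to infinity in µg*h/mL.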

[10] = Oral bioavailability in CD-1 mouse at 10 mg/kg administered via gavage as single dose; type: ADME, organism-based; conditions: in vivo
[11] = tested on: Vero; test: Cytotoxicity against African green monkey Vero cells assessed as reduction in cell viability incubated for 72 hrs by […] assay; type: cell-based; conditions: Chlorocebus sabaeus
[12] = target: T1, hERG (KCNH2); test: Inhibition of human ERG at 10 uM relative to control
[13] = Protein binding in human plasma; type: ADME, cell-free; conditions: read-out: PPB

Voltage-gated inwardly rectifying potassium channel KCNH2, sequence (Q12809 whole entry): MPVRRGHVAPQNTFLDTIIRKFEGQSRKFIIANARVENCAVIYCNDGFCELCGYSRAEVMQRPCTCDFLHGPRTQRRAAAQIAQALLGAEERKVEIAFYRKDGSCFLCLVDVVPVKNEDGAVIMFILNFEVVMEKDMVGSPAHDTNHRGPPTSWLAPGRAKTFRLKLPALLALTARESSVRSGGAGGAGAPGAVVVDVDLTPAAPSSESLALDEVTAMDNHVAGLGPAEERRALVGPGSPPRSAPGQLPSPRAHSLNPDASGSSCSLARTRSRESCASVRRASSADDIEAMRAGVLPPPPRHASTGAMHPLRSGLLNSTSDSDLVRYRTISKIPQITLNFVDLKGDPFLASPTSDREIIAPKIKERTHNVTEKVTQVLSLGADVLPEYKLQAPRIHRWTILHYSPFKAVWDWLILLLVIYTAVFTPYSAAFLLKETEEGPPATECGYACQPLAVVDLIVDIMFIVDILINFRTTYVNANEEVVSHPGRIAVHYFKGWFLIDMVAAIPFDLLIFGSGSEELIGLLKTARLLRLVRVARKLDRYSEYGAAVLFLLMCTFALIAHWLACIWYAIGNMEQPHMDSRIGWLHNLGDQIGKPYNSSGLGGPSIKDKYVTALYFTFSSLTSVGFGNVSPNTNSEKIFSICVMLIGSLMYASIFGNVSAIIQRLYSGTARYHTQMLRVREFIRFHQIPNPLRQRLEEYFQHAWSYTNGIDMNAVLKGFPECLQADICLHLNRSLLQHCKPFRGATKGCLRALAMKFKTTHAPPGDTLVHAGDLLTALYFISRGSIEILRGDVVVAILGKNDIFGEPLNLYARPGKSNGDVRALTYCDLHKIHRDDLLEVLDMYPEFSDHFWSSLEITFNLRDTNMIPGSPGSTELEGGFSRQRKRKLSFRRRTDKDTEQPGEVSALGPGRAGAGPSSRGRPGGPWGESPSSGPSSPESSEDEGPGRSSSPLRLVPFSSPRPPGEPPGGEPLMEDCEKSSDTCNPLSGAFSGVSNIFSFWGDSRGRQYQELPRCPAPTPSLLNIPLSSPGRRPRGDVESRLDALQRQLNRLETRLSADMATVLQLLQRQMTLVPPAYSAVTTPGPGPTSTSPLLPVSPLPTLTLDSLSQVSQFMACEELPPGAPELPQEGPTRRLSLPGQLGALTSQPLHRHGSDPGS
T1 sequence (Q12809 whole entry): as above

Row | Structure (SMILES) | MIC90 [1] [µg/mL] | MIC90 [2] [µg/mL] | inhibition at 3 µM [3] [%] | IC50 [4] [µM] | microsomal CLint [5] [µL/min/mg] | microsomal CLint [6] [µL/min/mg] | clearance [7] [mL/min/kg] | Vz/F [8] [L/kg] | AUC(0-inf) [9] [ng·h/mL] | bioavailability [10] [%] | IC50 [11] [µg/mL] | inhibition at 10 µM [12] [%] | fraction unbound [13]
1 | COc1nc2ccc(Br)cc2cc1[C@@H](c1cccc(C)c1F)[C@@](O)(CCN(C)C)c1cc(SC)nc(SC)c1 (racemic) | < 0.004 | 0.06 (≈ 0.0951 µM) | 13 | – | – | – | – | – | – | – | – | – | –
2 | COc1nc2ccc(C#N)cc2cc1[C@@H](c1cccc(C)c1F)[C@@](O)(CCN(C)C)c1cc(SC)nc(SC)c1 (racemic) | 0.02 (≈ 0.0347 µM) | 0.17 (≈ 0.295 µM) | – | > 10 | 9.2 | 13 | 22 | 79 | 2400 | 31 | > 10 | – | –
3 | CCSc1cc([C@](O)(CCN(C)C)[C@H](c2ccccc2)c2cc3cc(Br)ccc3nc2OC)cc(SCC)n1 (racemic) | 0.02 (≈ 0.0319 µM) | 0.05 (≈ 0.0798 µM) | – | > 30 | 2.3 | 17 | 11 | 30 | 4000 | 24 | > 10 | – | –
4 | COc1cc([C@](O)(CCN(C)C)[C@@H](c2cc3cc(Br)ccc3nc2OC)c2cccc(C)c2F)cc(OC(F)F)n1 (racemic) | 0.01 (≈ 0.0158 µM) | 0.03 (≈ 0.0473 µM) | – | – | – | – | – | – | – | – | – | 3 | –
5 | COc1nc2ccc(Br)cc2cc1[C@@H](c1ccnc(OC)c1OC)[C@@](O)(CCN(C)C)c1cc(SC)nc(SC)c1 (racemic) | < 0.02 | < 0.02 | – | 2.8 | 8.8 | 10 | 18 | 64 | 3900 | 41 | > 10 | – | –
6 | COc1cccc([C@H](c2cc3cc(C#N)ccc3nc2OC)[C@@](O)(CCN(C)C)c2cc(SC)nc(SC)c2)c1F (racemic) | 0.03 (≈ 0.0506 µM) | 0.05 (≈ 0.0844 µM) | – | 5.1 | 15 | 20 | 44 | 53 | 1100 | 28 | > 10 | – | –
7 | CCSc1cc([C@](O)(CCN(C)C)[C@@H](c2cc3cc(C#N)ccc3nc2OC)c2cccc(C)c2F)cc(SCC)n1 (racemic) | < 0.02 | 0.06 (≈ 0.0992 µM) | – | > 10 | 9.1 | 33 | 9.4 | 41 | 4000 | 22 | > 10 | – | –
8 | CCSc1cc([C@](O)(CCN(C)C)[C@H](c2cccc(C)c2)c2cc3cc(C#N)ccc3nc2OC)cc(N(C)C)n1 (racemic) | 0.12 (≈ 0.211 µM) | 0.17 (≈ 0.298 µM) | 51 | – | – | – | – | – | – | – | – | – | –
9 | CCSc1cc([C@](O)(CCN(C)C)[C@@H](c2cc3cc(Br)ccc3nc2OC)c2cccc(OC)c2F)cc(SCC)n1 (racemic) | < 0.02 | < 0.02 | – | > 10 | 4.9 | 12 | 3.6 | 14 | 11900 | 25 | 6.5 (≈ 9.63 µM) | – | –
10 | CCSc1cc([C@](O)(CCN(C)C)[C@H](c2cccc(C)c2)c2cc3cc(Br)ccc3nc2OC)cc(N(C)C)n1 (racemic) | 0.14 (≈ 0.224 µM) | 0.12 (≈ 0.192 µM) | 23 | – | – | – | – | – | – | – | – | – | –
11 | CCSc1cc([C@](O)(CCN(C)C)[C@@H](c2cc3cc(C#N)ccc3nc2OC)c2cccc(OC)c2F)cc(SCC)n1 (racemic) | 0.1 (≈ 0.161 µM) | 0.2 (≈ 0.322 µM) | – | > 10 | 17 | 27 | 29 | 93 | 1400 | 24 | > 10 | – | –
12 | CCSc1cc([C@](O)(CCN(C)C)[C@@H](c2cc3cc(Br)ccc3nc2OC)c2cccc3c2OCO3)cc(SCC)n1 (racemic) | 0.01 (≈ 0.0149 µM) | 0.06 (≈ 0.0895 µM) | – | > 10 | 9.5 | 12 | 3.4 | 9.4 | 5500 | 11 | > 10 | – | –
13 | COc1cc([C@](O)(CCN(C)C)[C@@H](c2cc3cc(Br)ccc3nc2OC)c2cccc(OC)c2F)cc(OC)n1 (racemic) [TBAJ-587] | – | 0.01 (≈ 0.0163 µM) | – | – | 2.2 | – | – | – | – | – | – | – | < 0.005
14 | COc1cc([C@](O)(CCN(C)C)[C@@H](c2cc3cc(Br)ccc3nc2OC)c2cc(OC)nc(OC)c2OC)cc(OC)n1 (racemic) [TBAJ-876] | – | – | – | – | – | – | – | – | – | – | – | – | < 0.005
15 | COc1nc2ccc(Br)cc2cc1[C@@H](c1ccccc1)[C@@](O)(CCN(C)C)c1cccc2ccccc12 [BEDAQUILINE] | 0.03 (≈ 0.054 µM) | 0.06 (≈ 0.108 µM) | – | – | – | – | – | – | 17400 | – | – | – | < 0.005
